We go through two compounds from PMC6626631 (Biochemical and biophysical research communications, 2018).

Entries after “also recorded” stand apart in the source; their conditions may differ.

Type in all cases: biochemical
One assay deals with T1, OPA1 (195—960) (Homo sapiens, UniProt O60313).
T1 sequence (O60313 195-960): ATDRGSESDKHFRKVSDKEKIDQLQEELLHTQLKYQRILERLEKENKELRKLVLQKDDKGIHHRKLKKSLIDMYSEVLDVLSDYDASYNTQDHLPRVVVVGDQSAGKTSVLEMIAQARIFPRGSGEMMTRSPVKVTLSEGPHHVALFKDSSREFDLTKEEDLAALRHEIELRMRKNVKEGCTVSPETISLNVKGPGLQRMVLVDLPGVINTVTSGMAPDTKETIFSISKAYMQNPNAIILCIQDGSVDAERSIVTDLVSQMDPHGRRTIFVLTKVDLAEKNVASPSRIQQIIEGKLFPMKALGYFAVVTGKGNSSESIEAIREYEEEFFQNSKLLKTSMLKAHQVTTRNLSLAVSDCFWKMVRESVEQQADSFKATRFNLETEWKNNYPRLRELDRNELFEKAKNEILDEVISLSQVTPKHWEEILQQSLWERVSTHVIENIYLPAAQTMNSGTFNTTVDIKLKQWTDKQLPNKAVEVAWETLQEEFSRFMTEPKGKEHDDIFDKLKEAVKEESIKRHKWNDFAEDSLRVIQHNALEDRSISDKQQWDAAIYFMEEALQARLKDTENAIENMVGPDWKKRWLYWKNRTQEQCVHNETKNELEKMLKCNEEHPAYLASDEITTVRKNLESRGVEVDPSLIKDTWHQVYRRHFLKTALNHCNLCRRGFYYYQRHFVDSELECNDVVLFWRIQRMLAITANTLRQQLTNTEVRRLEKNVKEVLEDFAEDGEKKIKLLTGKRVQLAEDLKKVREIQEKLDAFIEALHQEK
The assay can be described thus: Liposome-dependent malachite green GTPase activity assay, OPA1. The settings on record: read-out: Potency of inhibition, OPA1; data not shown. In short, it runs like this: (§1)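 Ni-NTA-purified E. coli enzyme (tag removed for dynamin-1, OPA1), 0.6 μM, preincubated 20 min RT with 80:20 soybean polar lipid:cardiolipin liposomes (0.1 mg/mL) and compound or DMSO; started by 1 mM GTP at 37 °C in 10 mM Hepes pH 7.0, 100 mM KCl, 4 mM MgCl2, 1% DMSO. EDTA stop, malachite green, A650 to phosphate rate; IC50 4-parameter fit.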

The target of a further assay is DRP1 (Homo sapiens, UniProt O00429). Description: Malachite green GTPase activity assay in the absence of liposomes, DRP1. The settings on record: dose response in presence vs absence of liposomes.
DRP1, sequence (O00429 1-699 isoform O00429-4): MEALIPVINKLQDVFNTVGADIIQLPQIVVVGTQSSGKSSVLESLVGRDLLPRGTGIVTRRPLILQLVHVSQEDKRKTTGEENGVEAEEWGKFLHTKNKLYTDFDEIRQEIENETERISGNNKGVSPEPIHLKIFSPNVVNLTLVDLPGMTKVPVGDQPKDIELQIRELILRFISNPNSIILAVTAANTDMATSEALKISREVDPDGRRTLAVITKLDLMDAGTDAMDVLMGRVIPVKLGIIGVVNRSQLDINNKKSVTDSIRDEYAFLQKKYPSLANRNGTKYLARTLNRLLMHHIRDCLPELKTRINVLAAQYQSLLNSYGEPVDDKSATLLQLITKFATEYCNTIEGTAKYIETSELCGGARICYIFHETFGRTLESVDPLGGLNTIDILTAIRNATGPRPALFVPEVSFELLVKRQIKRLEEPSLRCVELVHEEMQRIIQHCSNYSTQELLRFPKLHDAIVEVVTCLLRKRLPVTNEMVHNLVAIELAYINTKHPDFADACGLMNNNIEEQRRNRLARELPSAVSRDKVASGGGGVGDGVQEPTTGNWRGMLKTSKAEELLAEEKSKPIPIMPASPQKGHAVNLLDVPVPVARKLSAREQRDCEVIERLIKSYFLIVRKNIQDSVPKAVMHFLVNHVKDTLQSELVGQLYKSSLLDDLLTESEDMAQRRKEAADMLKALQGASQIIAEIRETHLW
The target of a further assay is T2, dynamin-1 (1—752) (Homo sapiens, UniProt Q05193).
T2 sequence (Q05193 1-752): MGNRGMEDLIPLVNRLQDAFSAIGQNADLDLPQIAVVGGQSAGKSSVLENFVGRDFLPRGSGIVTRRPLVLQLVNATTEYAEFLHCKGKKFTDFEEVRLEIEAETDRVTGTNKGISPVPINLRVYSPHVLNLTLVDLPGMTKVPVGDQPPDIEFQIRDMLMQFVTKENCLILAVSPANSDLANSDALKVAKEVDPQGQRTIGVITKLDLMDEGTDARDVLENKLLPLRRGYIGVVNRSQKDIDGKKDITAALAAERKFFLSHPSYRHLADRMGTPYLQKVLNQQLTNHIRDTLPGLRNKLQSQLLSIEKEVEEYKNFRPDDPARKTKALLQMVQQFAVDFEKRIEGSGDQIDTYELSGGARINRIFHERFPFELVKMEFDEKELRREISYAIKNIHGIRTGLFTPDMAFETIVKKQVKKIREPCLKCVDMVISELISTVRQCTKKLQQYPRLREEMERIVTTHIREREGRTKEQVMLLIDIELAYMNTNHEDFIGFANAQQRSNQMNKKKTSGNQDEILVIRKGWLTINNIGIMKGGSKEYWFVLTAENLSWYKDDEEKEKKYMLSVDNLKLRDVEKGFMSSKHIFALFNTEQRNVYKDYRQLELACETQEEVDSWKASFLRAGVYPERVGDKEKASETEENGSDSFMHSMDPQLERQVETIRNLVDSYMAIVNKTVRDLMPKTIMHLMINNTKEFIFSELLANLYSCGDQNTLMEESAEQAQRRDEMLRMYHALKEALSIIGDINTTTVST
Description: Liposome-dependent malachite green GTPase activity assay, dynamin-1. The settings on record: read-out: Potency of inhibition, dynamin-1; data not shown. In a few lines:
as §1

The target in the next assay is Human DRP1 (1—699) (Homo sapiens, UniProt O00429). Description: Liposome-dependent malachite green GTPase activity assay, DRP1. In short, it runs like this:
as §1

Human DRP1 (1—699), sequence (O00429 1-699 isoform O00429-4): as the sequence (O00429 1-699 isoform O00429-4) above

For `Nc1nc2c(ncn2[C@@H]2O[C@H](COP(=O)(O)OP(=O)(O)OP(O)(O)=S)[C@@H](O)[C@H]2O)c(=O)[nH]1` [GTPγS], the IC50 on OPA1 (195—960) is 300 to 500 µM; on dynamin-1 (1—752), 300 to 500 µM; at Human DRP1 (1—699) (read-out: Potency of inhibition, DRP1, data not shown), 300 to 500 µM. Further, the “Potency/activity in the absence of liposomes” value on DRP1 is reported as “unaffected by liposomes”.
For `COc1cc(-n2c(=S)[nH]c3ccccc3c2=O)c(Cl)cc1Cl` [mdivi-1], the “Inhibition of DRP1 GTPase activity (in words)” value at Human DRP1 (1—699) (presence of liposomes, up to 100 μM compound concentration) is reported as “did not inhibit oligomeric DRP1 GTPase activity; also recorded: do not inhibit DRP1 up to 100 μM”.
